Here are results for 5 compounds from ChEMBL document CHEMBL1152825, “Pseudomonas aeruginosa may accumulate drug resistance mechanisms without losing its ability to cause bloodstream infections” (2007).

Values after ≈ are worked out from the molar mass of the structure shown.

Test [1] has as its system Pseudomonas aeruginosa. The test is described as follows: Antibacterial activity against beta-lactams resistant Pseudomonas aeruginosa isolate expressing AmpC, MexAB-OprM pump by macrodilution technique. It is filed as functional. The procedure, abridged: (§1)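 Bloodstream P. aeruginosa isolates from patients in six French teaching hospitals (1999–2004). MICs by agar macrodilution on Mueller-Hinton agar with calibrated divalent cations. Isolates were graded susceptible, intermediate or resistant by CLSI breakpoints. Resistance was defined as a ≥fourfold MIC rise over reference strain PAO1. Resistance mechanisms were assigned by RT-PCR (PAO1-derived overexpressing mutants as controls) and gene complementation.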

Test [2] relates to Pseudomonas aeruginosa. The test is described as follows: Antibacterial activity against beta-lactams resistant Pseudomonas aeruginosa isolate expressing MexAB-OprM pump by macrodilution technique. It is filed as functional. The essentials:
(§2)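 MICs by agar macrodilution on Mueller-Hinton agar with calibrated divalent cations. Isolates were graded susceptible, intermediate or resistant by CLSI breakpoints. Resistance was defined as a ≥fourfold MIC rise over reference strain PAO1. Resistance mechanisms were assigned by RT-PCR (PAO1-derived overexpressing mutants as controls) and gene complementation.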

Test [3] concerns Pseudomonas aeruginosa. As to the kind of experiment: Antibacterial activity against beta-lactams resistant Pseudomonas aeruginosa isolate expressing MexAB-OprM pump, MexXY-OprM pump by macrodilution technique. It is filed as functional. The procedure, abridged:
as §2

In test [4] the test system is Pseudomonas aeruginosa. The test is described as follows: Antibacterial activity against beta-lactams resistant Pseudomonas aeruginosa isolate expressing OXA2 by macrodilution technique. It is filed as functional. The essentials:
as §2

Test [5] deals with Pseudomonas aeruginosa. The test is described as follows: Antibacterial activity against beta-lactams resistant Pseudomonas aeruginosa isolate expressing AmpC, MexAB-OprM pump, MexXY-OprM pump by macrodilution technique. It is filed as functional. The essentials:
as §2

The subject of test [6] is Pseudomonas aeruginosa. The test is described as follows: Antibacterial activity against beta-lactams resistant Pseudomonas aeruginosa isolate expressing AmpC by macrodilution technique. The class given is functional. The essentials: as §2
Test [7] concerns Pseudomonas aeruginosa. The test is described as follows: Antibacterial activity against Pseudomonas aeruginosa clinical isolates assessed as resistant rate by macrodilution technique. The class given is functional.
The subject of test [8] is Pseudomonas aeruginosa. As to the kind of experiment: Antibacterial activity against Pseudomonas aeruginosa clinical isolate by macrodilution technique. It is filed as functional.
In test [9] the test system is Pseudomonas aeruginosa. As to the kind of experiment: Antibacterial activity against wild type Pseudomonas aeruginosa PAO1 by macrodilution technique. It is filed as functional. The procedure, abridged: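 Wild-type reference strain PAO1. MIC by agar macrodilution on Mueller-Hinton agar with calibrated divalent cations. It served as the baseline for defining a ≥fourfold MIC increase in clinical isolates, and as the expression reference in RT-PCR.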

Test [10] relates to Pseudomonas aeruginosa. As to the kind of experiment: Antibacterial activity against wild type Pseudomonas aeruginosa isolate by macrodilution technique. It is filed as functional. The essentials:
as §2

Test [11] concerns Pseudomonas aeruginosa. The test is described as follows: Antibacterial activity against aminoglycoside-resistant Pseudomonas aeruginosa isolate expressing MexXY-OprM pump by macrodilution technique. The class given is functional. The procedure, abridged: as §1
Test [12] relates to Pseudomonas aeruginosa. The test is described as follows: Antibacterial activity against MexXY-OprM pump-independent aminoglycoside-resistant Pseudomonas aeruginosa isolate by macrodilution technique. It is filed as functional. The procedure, abridged:
as §1

Test [13] concerns Pseudomonas aeruginosa. The test is described as follows: Antibacterial activity against aminoglycoside-resistant Pseudomonas aeruginosa isolate expressing MexXY-OprM pump, ANT(2'')-1 by macrodilution technique. The class given is functional. The essentials:
as §1

The subject of test [14] is Pseudomonas aeruginosa. The test is described as follows: Antibacterial activity against aminoglycoside-resistant Pseudomonas aeruginosa isolate expressing MexXY-OprM pump, AAC(6')-1 by macrodilution technique. It is filed as functional. The procedure, abridged: as §1
Test [15] relates to Pseudomonas aeruginosa. The test is described as follows: Antibacterial activity against aminoglycoside-resistant Pseudomonas aeruginosa isolate expressing ANT(2'')-1 by macrodilution technique. The class given is functional. The essentials:
as §1

In test [16] the test system is Pseudomonas aeruginosa. As to the kind of experiment: Antibacterial activity against aminoglycoside-resistant Pseudomonas aeruginosa isolate expressing AAC(6')-1, ANT(2'')-1 by macrodilution technique. The class given is functional. The procedure, abridged: as §1
Test [17] has as its system Pseudomonas aeruginosa. As to the kind of experiment: Antibacterial activity against aminoglycoside-resistant Pseudomonas aeruginosa isolate expressing MexXY-OprM pump, AAC(6')-1, ANT(2'')-1 by macrodilution technique. The class given is functional. The essentials: as §1
Test [18] relates to Pseudomonas aeruginosa. As to the kind of experiment: Antibacterial activity against aminoglycoside-resistant Pseudomonas aeruginosa isolate expressing MexXY-OprM pump, AAC(3')-1 by macrodilution technique. It is filed as functional. The procedure, abridged:
as §1

For test [19], the system named is Pseudomonas aeruginosa. The test is described as follows: Antibacterial activity against aminoglycoside-resistant Pseudomonas aeruginosa isolate expressing MexXY-OprM pump, AAC(6')-1, AAC(3')-1 by macrodilution technique. The class given is functional. The essentials:
as §1

In test [20] the test system is Pseudomonas aeruginosa. As to the kind of experiment: Antibacterial activity against aminoglycoside-resistant Pseudomonas aeruginosa isolate expressing AAC(6')-1 by macrodilution technique. The class given is functional. The essentials: as §1
In test [21] the test system is Pseudomonas aeruginosa. The test is described as follows: Antibacterial activity against Pseudomonas aeruginosa clinical isolates assessed as susceptible rate by macrodilution technique. The class given is functional.
The test system of test [22] is Pseudomonas aeruginosa. The test is described as follows: Antibacterial activity against beta-lactams resistant Pseudomonas aeruginosa isolate expressing MexXY-OprM pump, TEM-2 by macrodilution technique. The class given is functional. The essentials: as §2
Test [23] concerns Pseudomonas aeruginosa. The test is described as follows: Antibacterial activity against beta-lactams resistant Pseudomonas aeruginosa isolate expressing MexXY-OprM pump by macrodilution technique. The class given is functional. The essentials:
as §2

Test [24] relates to Pseudomonas aeruginosa. As to the kind of experiment: Antibacterial activity against beta-lactams resistant Pseudomonas aeruginosa isolate expressing AmpC, MexXY-OprM pump by macrodilution technique. It is filed as functional. The essentials: as §2
The test system of test [25] is Pseudomonas aeruginosa. As to the kind of experiment: Antibacterial activity against beta-lactams resistant OprD-deficient Pseudomonas aeruginosa isolate by macrodilution technique. The class given is functional. The procedure, abridged: as §2
The test system of test [26] is Pseudomonas aeruginosa. As to the kind of experiment: Antibacterial activity against beta-lactams resistant Pseudomonas aeruginosa isolate expressing PSE-1, MexXY-OprM pump by macrodilution technique. The class given is functional. The procedure, abridged:
as §2

Test [27] deals with Pseudomonas aeruginosa. As to the kind of experiment: Antibacterial activity against beta-lactams resistant Pseudomonas aeruginosa isolate expressing AmpC, PSE-1, MexXY-OprM pump by macrodilution technique. It is filed as functional. The essentials:
as §2

Test [28] has as its system Pseudomonas aeruginosa. As to the kind of experiment: Antibacterial activity against beta-lactams resistant Pseudomonas aeruginosa isolate expressing PSE-1 by macrodilution technique. It is filed as functional. The procedure, abridged:
as §2

Test [29] relates to Pseudomonas aeruginosa. As to the kind of experiment: Antibacterial activity against beta-lactams resistant Pseudomonas aeruginosa isolate expressing AmpC, MexXY-OprM pump, TEM-2 by macrodilution technique. The class given is functional. The essentials: as §2
Test [30] relates to Pseudomonas aeruginosa. The test is described as follows: Antibacterial activity against fluoroquinolone-resistant Pseudomonas aeruginosa isolate with GyrA mutant by macrodilution technique.

As a reminder, the MIC is the smallest concentration in the dilution series that meets the test's criterion for growth inhibition. As to `CO/N=C(\C(=O)N[C@@H]1C(=O)N2C(C(=O)[O-])=C(C[N+]3(C)CCCC3)CS[C@H]12)c1csc(N)n1`, the MIC against Pseudomonas aeruginosa [1] turned out to be 8 µg/mL (≈ 16.6 µM); with Pseudomonas aeruginosa [2], 8 µg/mL (≈ 16.6 µM); in the test with Pseudomonas aeruginosa [3], 8 µg/mL (≈ 16.6 µM); in the test on Pseudomonas aeruginosa [4], 2 µg/mL (≈ 4.16 µM); in the test with Pseudomonas aeruginosa [5], 8 µg/mL (≈ 16.6 µM); against Pseudomonas aeruginosa [6], 8 µg/mL (≈ 16.6 µM).
Usually MIC50 stands for the lowest concentration that inhibits either 50% of growth or 50% of the strains tested, depending on the study. The term MIC90 denotes the lowest concentration that inhibits either 90% of growth or 90% of the strains tested, depending on the study. Higher therefore signals lower susceptibility. `NCC[C@H](O)C(=O)N[C@@H]1C[C@H](N)[C@@H](O[C@H]2O[C@H](CN)[C@@H](O)[C@H](O)[C@H]2O)[C@H](O)[C@H]1O[C@H]1O[C@H](CO)[C@@H](O)[C@H](N)[C@H]1O` [AMIKACIN]: the Activity with Pseudomonas aeruginosa [7] is 1.7%; with Pseudomonas aeruginosa [21] it was 93.3%. In the test with Pseudomonas aeruginosa [8], this compound displayed an MIC50 of 4 µg/mL (≈ 6.83 µM). For the same compound, the MIC90 with Pseudomonas aeruginosa [8] was 16 µg/mL (≈ 27.3 µM). Further, the MIC came to 4 µg/mL (≈ 6.83 µM) against Pseudomonas aeruginosa [9]; 4 µg/mL (≈ 6.83 µM) against Pseudomonas aeruginosa [10]; 8 µg/mL (≈ 13.7 µM) against Pseudomonas aeruginosa [11]; 8 µg/mL (≈ 13.7 µM) in the test with Pseudomonas aeruginosa [12]; 8 µg/mL (≈ 13.7 µM) against Pseudomonas aeruginosa [13]; 32 µg/mL (≈ 54.6 µM) against Pseudomonas aeruginosa [14]. The MIC with Pseudomonas aeruginosa [15] is 4 µg/mL (≈ 6.83 µM); against Pseudomonas aeruginosa [16], 16 µg/mL (≈ 27.3 µM); against Pseudomonas aeruginosa [17], 16 µg/mL (≈ 27.3 µM); in the test with Pseudomonas aeruginosa [18], 8 µg/mL (≈ 13.7 µM); with Pseudomonas aeruginosa [19], 128 µg/mL (≈ 219 µM); in the test with Pseudomonas aeruginosa [20], 16 µg/mL (≈ 27.3 µM).
As for `C[C@H]1[C@H](NC(=O)/C(=N\OC(C)(C)C(=O)O)c2csc(N)n2)C(=O)N1S(=O)(=O)O` [AZTREONAM], the minimum inhibitory concentration (MIC) in the test with Pseudomonas aeruginosa [1] and against Pseudomonas aeruginosa [22] was 8 µg/mL (≈ 18.4 µM) throughout.
Regarding `CC(C)(O/N=C(\C(=O)N[C@@H]1C(=O)N2C(C(=O)[O-])=C(C[n+]3ccccc3)CS[C@H]12)c1csc(N)n1)C(=O)O` [CEFTAZIDIME], the Activity in the test on Pseudomonas aeruginosa [7] was 3.3%; in the test with Pseudomonas aeruginosa [21] it was 90%. In the test on Pseudomonas aeruginosa [8], this compound yielded an MIC50 of 2 µg/mL (≈ 3.66 µM). Further, the MIC90 against Pseudomonas aeruginosa [8] came out at 8 µg/mL (≈ 14.6 µM). The MIC in the test with Pseudomonas aeruginosa [9] came to 1 µg/mL (≈ 1.83 µM); against Pseudomonas aeruginosa [23] it was 2 µg/mL (≈ 3.66 µM); in the test with Pseudomonas aeruginosa [24] it was 8 µg/mL (≈ 14.6 µM); with Pseudomonas aeruginosa [25], 2 µg/mL (≈ 3.66 µM); against Pseudomonas aeruginosa [26], 2 µg/mL (≈ 3.66 µM); with Pseudomonas aeruginosa [27] it was 8 µg/mL (≈ 14.6 µM). Further, the MIC in the test with Pseudomonas aeruginosa [28] worked out at 2 µg/mL (≈ 3.66 µM); in the test with Pseudomonas aeruginosa [1], 4 µg/mL (≈ 7.32 µM); in the test with Pseudomonas aeruginosa [2], 4 µg/mL (≈ 7.32 µM); in the test on Pseudomonas aeruginosa [3] it was 2 µg/mL (≈ 3.66 µM); with Pseudomonas aeruginosa [29], 32 µg/mL (≈ 58.5 µM); with Pseudomonas aeruginosa [4], 2 µg/mL (≈ 3.66 µM). Further, the MIC in the test with Pseudomonas aeruginosa [5] was 16 µg/mL (≈ 29.3 µM); in the test with Pseudomonas aeruginosa [22], 8 µg/mL (≈ 14.6 µM); against Pseudomonas aeruginosa [6] it was 16 µg/mL (≈ 29.3 µM).
`O=C(O)c1cn(C2CC2)c2cc(N3CCNCC3)c(F)cc2c1=O` [CIPROFLOXACIN] gave an MIC with Pseudomonas aeruginosa [30] of 16 µg/mL (≈ 48.3 µM).
